Data reported in ChEMBL document CHEMBL1949555, “Piperazine-2,3-dicarboxylic acid derivatives as dual antagonists of NMDA and GluK1-containing kainate receptors” (J Med Chem, 2012).
Active and inactive are the calls of the source.

What was measured:
[1] = species: Rattus norvegicus; experiment: Selectivity ratio of IC50 for rat GluK3 receptor to IC50 for rat GluK1 receptor
Method in brief: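 IC50 ratio from whole-cell patch clamp on HEK293 cells stably expressing homomeric GluK1 or GluK3, voltage clamped at −70 mV, 20°C. Glutamate is applied fast through a theta tube. Antagonist is applied about 2 min or until the response is stable, at five concentrations per cell, giving a dose-response curve for each cell.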

[2] = system: HEK293; experiment: Displacement of [3H]-Kainate from […] rat GluK3 A660S mutant transfected in human HEK293 cells at 300 uM by immunoblot analysis; type: cell-based
[3] = biological target: Glutamate receptor ionotropic, kainate 1 (Homo sapiens, UniProt P39086); experiment: Antagonist activity at human recombinant GluK1 receptor expressed in human HEK293 cells assessed as inhibition of glutamate-stimulated calcium influx by fluorescence assay; type: functional, cell-based
Glutamate receptor ionotropic, kainate 1, sequence (P39086 whole entry): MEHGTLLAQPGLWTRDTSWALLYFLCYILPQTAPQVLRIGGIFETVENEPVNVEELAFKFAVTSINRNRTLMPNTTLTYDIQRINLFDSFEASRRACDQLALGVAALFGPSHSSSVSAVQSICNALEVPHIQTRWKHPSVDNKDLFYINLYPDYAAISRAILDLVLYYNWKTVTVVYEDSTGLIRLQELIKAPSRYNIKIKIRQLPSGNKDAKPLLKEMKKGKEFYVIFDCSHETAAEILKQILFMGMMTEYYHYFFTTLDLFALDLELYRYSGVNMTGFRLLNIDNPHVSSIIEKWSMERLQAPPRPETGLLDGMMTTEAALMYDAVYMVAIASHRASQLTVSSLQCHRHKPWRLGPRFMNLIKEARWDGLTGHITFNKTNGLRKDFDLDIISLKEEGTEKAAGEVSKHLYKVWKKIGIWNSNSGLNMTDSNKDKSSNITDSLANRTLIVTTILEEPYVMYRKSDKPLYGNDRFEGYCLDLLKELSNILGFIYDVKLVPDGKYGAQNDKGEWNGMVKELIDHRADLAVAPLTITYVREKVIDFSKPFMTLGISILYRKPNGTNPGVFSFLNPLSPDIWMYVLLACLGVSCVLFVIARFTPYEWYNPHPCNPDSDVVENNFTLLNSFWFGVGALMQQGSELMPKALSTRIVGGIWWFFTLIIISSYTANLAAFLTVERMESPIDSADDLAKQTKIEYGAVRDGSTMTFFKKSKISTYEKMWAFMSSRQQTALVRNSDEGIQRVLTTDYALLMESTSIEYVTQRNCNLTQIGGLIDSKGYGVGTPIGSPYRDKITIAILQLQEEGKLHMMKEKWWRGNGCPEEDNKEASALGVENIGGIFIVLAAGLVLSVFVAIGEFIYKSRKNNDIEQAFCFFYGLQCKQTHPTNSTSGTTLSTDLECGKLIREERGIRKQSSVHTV
Method in brief: (§1)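 HEK293 lines stably expressing homomeric human GluK1(Q) or GluK2(Q), passaged no more than 20 times. Ca2+ influx is read as fluorescence, with concanavalin A present. Test compound is added in a first run, then L-glutamate plus antagonist in a second run (final glutamate 30 μM for GluK1, 10 μM for GluK2). IC50 values are converted to KB. Means ± s.e.m.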

[4] = species: Rattus norvegicus; experiment: Antagonist activity at AMPA receptor in CA3 region of rat hippocampus assessed as change in AMPA-mediated field excitatory postsynaptic potential at 100 uM; type: functional, tissue-based
Method in brief: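 Field EPSPs recorded from transverse rat hippocampal slices (400 μm), CA3 mossy fiber synapses. Compound 100 μM perfused 30 min. fEPSPs averaged every 2 min; slope between 20 and 80% of maximum measured and expressed as % of control slope. Mean ± s.e.m., n=4.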

[5] = biological target: Glutamate NMDA receptor; Grin1/Grin2a (Rattus norvegicus, UniProt P35439+Q00959); experiment: Antagonist activity at rat recombinant GluN1/GluN2A receptor expressed in Xenopus laevis oocytes assessed as inhibition of glutamate-induced response by two-electrode voltage-clamp electrophysiology assay; type: functional, cell-based, Oocyte; details: read-out: Ki(app)
Glutamate NMDA receptor; Grin1/Grin2a, sequence (Q00959 whole entry, other chains not shown): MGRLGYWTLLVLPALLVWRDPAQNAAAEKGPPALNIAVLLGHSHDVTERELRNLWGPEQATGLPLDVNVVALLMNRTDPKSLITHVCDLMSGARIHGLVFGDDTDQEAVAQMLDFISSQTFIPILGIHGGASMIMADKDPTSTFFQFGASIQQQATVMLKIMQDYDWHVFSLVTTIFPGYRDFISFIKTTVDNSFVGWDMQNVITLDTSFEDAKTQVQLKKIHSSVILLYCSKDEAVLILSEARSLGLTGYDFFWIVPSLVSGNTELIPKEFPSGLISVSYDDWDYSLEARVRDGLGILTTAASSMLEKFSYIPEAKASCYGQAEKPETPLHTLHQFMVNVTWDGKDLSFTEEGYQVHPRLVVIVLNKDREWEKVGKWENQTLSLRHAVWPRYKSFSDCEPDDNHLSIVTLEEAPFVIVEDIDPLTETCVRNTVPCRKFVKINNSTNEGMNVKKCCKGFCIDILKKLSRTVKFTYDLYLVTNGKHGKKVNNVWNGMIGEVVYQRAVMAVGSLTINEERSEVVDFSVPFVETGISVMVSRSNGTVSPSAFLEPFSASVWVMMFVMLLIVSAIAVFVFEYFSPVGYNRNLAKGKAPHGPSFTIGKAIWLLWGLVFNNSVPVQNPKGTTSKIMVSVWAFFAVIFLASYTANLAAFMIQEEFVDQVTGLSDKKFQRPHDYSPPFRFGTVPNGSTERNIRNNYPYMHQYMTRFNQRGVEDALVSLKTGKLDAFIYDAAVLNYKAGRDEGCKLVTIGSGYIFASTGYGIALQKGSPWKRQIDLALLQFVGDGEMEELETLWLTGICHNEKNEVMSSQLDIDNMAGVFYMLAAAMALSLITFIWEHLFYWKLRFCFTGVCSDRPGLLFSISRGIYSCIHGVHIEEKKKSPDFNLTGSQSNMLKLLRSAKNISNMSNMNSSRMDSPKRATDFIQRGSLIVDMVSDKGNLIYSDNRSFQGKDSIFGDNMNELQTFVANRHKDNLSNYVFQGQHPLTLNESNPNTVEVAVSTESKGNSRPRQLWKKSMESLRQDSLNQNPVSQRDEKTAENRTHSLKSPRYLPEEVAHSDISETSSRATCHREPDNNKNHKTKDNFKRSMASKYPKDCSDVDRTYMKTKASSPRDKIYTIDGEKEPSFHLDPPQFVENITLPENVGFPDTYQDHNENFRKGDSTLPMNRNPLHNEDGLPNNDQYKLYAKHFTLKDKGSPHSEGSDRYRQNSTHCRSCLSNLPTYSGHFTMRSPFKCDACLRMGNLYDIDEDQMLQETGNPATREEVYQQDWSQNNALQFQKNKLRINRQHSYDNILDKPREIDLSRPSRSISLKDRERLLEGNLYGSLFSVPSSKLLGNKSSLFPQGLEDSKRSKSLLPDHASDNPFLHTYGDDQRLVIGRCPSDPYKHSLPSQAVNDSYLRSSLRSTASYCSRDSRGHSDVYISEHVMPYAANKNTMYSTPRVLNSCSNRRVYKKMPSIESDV

[6] = biological target: Glutamate receptor ionotropic, kainate 3 (Rattus norvegicus) (UniProt P42264); experiment: Displacement of [3H]-Kainate from wild type rat GluK3 receptor transfected in human HEK293 cells at 1 mM by immunoblot analysis; type: cell-based
Glutamate receptor ionotropic, kainate 3 (Rattus norvegicus), sequence (P42264 whole entry): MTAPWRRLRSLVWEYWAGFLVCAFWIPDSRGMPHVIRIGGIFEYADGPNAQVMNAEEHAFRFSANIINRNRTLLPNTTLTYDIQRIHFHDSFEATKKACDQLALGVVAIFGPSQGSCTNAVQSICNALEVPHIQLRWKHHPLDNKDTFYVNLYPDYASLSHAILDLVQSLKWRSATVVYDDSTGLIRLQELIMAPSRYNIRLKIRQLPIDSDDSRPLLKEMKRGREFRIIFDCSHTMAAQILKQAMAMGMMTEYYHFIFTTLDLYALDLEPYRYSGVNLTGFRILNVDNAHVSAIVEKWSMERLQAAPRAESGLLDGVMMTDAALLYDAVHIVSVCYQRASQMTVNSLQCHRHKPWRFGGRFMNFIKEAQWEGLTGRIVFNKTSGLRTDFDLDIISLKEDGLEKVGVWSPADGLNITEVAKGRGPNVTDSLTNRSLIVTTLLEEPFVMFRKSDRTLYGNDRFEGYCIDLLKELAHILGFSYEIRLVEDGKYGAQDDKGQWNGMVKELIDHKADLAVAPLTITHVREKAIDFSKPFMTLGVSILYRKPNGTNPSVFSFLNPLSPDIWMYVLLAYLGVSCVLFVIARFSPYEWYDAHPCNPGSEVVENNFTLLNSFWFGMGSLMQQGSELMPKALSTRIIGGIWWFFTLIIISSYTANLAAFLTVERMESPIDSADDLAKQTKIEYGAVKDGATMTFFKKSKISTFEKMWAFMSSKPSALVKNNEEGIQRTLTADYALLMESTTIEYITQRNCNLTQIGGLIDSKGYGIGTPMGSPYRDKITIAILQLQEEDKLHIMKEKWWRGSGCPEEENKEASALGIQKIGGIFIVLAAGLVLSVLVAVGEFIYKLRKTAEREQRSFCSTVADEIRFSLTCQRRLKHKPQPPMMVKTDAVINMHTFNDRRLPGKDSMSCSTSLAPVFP

[7] = system: Rattus norvegicus; experiment: Antinociceptive activity in Wistar rat nerve injury model assessed as increased thermal withdrawal latency at 30 mg/kg, ip; type: functional, organism-based; set-up: dose 30 mg/kg
Method in brief: (§2)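 Male Wistar rats (~250 g) with partial saphenous nerve ligation injury, tested on day 7 after injury and also before injury. Drug at 30 mg/kg or vehicle is given i.p. (n=5/group), with testing starting 15 min later. Mechanical threshold is taken from von Frey stimulus:response curves on both hindpaws (5 applications per hair). Thermal latency to radiant heat is the mean of 3 trials per hindpaw. Analysis by two-way ANOVA.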

[8] = system: Rattus norvegicus; experiment: Antinociceptive activity in Wistar rat at 30 mg/kg, ip; type: functional, organism-based; set-up: dose 30 mg/kg; method in brief: as §2
[9] = biological target: Glutamate receptor ionotropic, kainate 2 (Homo sapiens, UniProt Q13002); experiment: Antagonist activity at human recombinant GluK2 receptor expressed in human HEK293 cells assessed as inhibition of glutamate-stimulated calcium influx by fluorescence assay; type: functional, cell-based; method in brief: as §1
Glutamate receptor ionotropic, kainate 2, sequence (Q13002 whole entry): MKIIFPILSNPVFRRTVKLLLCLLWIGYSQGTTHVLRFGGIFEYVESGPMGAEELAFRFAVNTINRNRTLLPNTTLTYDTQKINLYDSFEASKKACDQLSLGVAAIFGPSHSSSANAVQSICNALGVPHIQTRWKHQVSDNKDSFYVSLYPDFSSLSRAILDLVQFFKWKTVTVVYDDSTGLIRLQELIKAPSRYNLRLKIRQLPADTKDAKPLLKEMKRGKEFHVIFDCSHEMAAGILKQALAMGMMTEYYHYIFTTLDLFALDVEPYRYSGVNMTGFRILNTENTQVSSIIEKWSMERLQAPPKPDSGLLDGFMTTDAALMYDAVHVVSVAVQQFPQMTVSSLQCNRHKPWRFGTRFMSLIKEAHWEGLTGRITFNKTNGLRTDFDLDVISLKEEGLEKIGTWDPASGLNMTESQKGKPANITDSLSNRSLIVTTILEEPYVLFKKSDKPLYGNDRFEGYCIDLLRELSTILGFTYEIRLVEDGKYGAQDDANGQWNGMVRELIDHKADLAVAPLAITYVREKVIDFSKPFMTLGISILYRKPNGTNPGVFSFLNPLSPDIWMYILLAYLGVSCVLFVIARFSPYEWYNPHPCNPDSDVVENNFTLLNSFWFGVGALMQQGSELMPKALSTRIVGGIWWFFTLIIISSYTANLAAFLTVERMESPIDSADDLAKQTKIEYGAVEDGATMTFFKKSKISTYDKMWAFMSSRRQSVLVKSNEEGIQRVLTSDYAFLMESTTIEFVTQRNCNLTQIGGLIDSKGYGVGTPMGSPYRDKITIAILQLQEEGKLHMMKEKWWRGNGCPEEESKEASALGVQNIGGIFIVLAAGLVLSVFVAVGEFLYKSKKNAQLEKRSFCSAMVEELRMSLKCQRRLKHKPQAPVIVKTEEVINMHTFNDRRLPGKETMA

[10] = system: HEK293; experiment: Displacement of [3H]-Kainate from […] rat GluK3 A660S mutant transfected in human HEK293 cells at 1 mM by immunoblot analysis; type: cell-based
[11] = biological target: Glutamate receptor ionotropic, kainate 3 (Homo sapiens, UniProt Q13003); experiment: Antagonist activity at human recombinant GluK3 receptor expressed in human HEK293 cells assessed as inhibition of glutamate-stimulated calcium influx by fluorescence assay; type: functional, cell-based
Glutamate receptor ionotropic, kainate 3, sequence (Q13003 whole entry): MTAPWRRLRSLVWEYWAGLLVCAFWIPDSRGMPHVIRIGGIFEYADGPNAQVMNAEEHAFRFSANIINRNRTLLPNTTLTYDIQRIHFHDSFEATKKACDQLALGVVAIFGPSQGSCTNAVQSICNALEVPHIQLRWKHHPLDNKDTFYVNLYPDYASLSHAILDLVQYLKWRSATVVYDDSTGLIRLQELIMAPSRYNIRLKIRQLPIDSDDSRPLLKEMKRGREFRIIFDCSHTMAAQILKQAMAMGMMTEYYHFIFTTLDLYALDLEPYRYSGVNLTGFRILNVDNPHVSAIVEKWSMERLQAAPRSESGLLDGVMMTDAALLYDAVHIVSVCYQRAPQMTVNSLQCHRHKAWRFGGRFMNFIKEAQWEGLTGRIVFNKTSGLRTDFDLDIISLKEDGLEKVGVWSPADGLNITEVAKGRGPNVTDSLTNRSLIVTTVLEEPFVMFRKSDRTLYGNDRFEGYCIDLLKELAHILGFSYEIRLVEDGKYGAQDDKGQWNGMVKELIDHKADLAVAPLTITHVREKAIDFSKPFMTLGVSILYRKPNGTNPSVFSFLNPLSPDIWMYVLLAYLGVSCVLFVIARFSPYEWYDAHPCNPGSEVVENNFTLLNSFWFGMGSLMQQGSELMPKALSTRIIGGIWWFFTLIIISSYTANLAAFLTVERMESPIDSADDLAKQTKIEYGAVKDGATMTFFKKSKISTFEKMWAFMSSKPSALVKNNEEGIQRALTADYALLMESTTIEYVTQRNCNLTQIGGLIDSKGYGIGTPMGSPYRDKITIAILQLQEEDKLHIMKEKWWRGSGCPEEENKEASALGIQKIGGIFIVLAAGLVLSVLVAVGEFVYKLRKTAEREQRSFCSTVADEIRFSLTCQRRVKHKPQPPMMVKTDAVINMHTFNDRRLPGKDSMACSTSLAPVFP

[12] = biological target: Glutamate receptor ionotropic, kainate 3 (Rattus norvegicus) (UniProt P42264); experiment: Displacement of [3H]-Kainate from wild type rat GluK3 receptor transfected in human HEK293 cells at 300 uM by immunoblot analysis; type: cell-based
[13] = biological target: Ionotropic glutamate receptor NMDA 1/2D (Rattus norvegicus, UniProt P35439+Q62645); experiment: Antagonist activity rat recombinant GluN1/GluN2D receptor expressed in Xenopus laevis oocytes assessed as inhibition of glutamate-induced response by two-electrode voltage-clamp electrophysiology assay; type: functional, cell-based, Oocyte; details: read-out: Ki(app)
[14] = biological target: Glutamate NMDA receptor; Grin1/Grin2b (Rattus norvegicus, UniProt P35439+Q00960); experiment: Antagonist activity rat recombinant GluN1/GluN2B receptor expressed in Xenopus laevis oocytes assessed as inhibition of glutamate-induced response by two-electrode voltage-clamp electrophysiology assay; type: functional, cell-based, Oocyte; details: read-out: Ki(app)
Method in brief: (§3)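 Two-electrode voltage clamp of oocytes expressing rat GluN1a with the given GluN2 subunit, held at −60 mV in buffer of 116 mM NaCl, 2 mM KCl, 0.3 mM BaCl2, 5 mM HEPES, pH 7.4. Response is the steady plateau to bath-applied 10 μM L-glutamate plus 10 μM glycine. IC50 converted to apparent Ki via Ki = IC50/(1 + [agonist]/EC50). Means ± s.e.m.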

[15] = biological target: Glutamate NMDA receptor; Grin1/Grin2c (Rattus norvegicus, UniProt P35439+Q00961); experiment: Antagonist activity rat recombinant GluN1/GluN2C receptor expressed in Xenopus laevis oocytes assessed as inhibition of glutamate-induced response by two-electrode voltage-clamp electrophysiology assay; type: functional, cell-based, Oocyte; details: read-out: Ki(app); method in brief: as §3
[16] = system: Rattus norvegicus; experiment: Antinociceptive activity in Wistar rat nerve injury model assessed as reversal of drop in mechanical withdrawal threshold at 30 mg/kg, ip administered before 1 hr on day 7 of injury relative to control; type: functional, organism-based; set-up: dose 30 mg/kg; method in brief: as §2
[17] = system: HEK293; experiment: Displacement of [3H]-Kainate from rat GluK3 A660S mutant transfected in human HEK293 cells at 100 uM by immunoblot analysis; type: cell-based
[18] = biological target: Glutamate receptor ionotropic, kainate 3 (Rattus norvegicus) (UniProt P42264); experiment: Displacement of [3H]-Kainate from wild type rat GluK3 receptor transfected in human HEK293 cells at 100 uM by immunoblot analysis; type: cell-based

**Q.** Which Ratio IC50 [1] does the source give for `O=C(O)[C@H]1NCCN(C(=O)c2ccc3cc(I)c4ccccc4c3c2)[C@H]1C(=O)O` (relative stereo) here?
**A.** The Ratio IC50 was > 100.

**Q.** And the inhibition [2]?
**A.** Its inhibition is “Active”.

**Q.** What about the IC50 [3] of the same compound?
**A.** Its IC50 is 0.65 µM.

**Q.** And the Kb [3]?
**A.** Its Kb is 4.8 µM.

**Q.** What about the Activity [4] of the same compound?
**A.** The Activity was “inactive”.

**Q.** What about the Ki [5] of the same compound?
**A.** The Ki was 7.4 µM.

**Q.** And the inhibition [6]?
**A.** Its inhibition is “Active”.

**Q.** And the Activity [7]?
**A.** Its Activity is “Active”.

**Q.** What about the Activity [8] of the same compound?
**A.** Its Activity is “Active”.

**Q.** And the IC50 [9]?
**A.** The IC50 was > 100 µM.

**Q.** And the Kb [9]?
**A.** Its Kb is > 100 µM.

**Q.** And the inhibition [10]?
**A.** Its inhibition is “Active”.

**Q.** And the IC50 [11]?
**A.** The IC50 was 81.3 µM.

**Q.** And the inhibition [12]?
**A.** Its inhibition is “Active”.

**Q.** What about the Ki [13] of the same compound?
**A.** The Ki was 1 µM.

**Q.** What about the Ki [14] of the same compound?
**A.** Its Ki is 3.8 µM.

**Q.** What about the Ki [15] of the same compound?
**A.** Its Ki is 1.9 µM.

**Q.** What about the Activity [16] of the same compound?
**A.** Its Activity is “Active”.

**Q.** What about the inhibition [17] of the same compound?
**A.** Its inhibition is “Active”.

**Q.** And the inhibition [18]?
**A.** Its inhibition is “Active”.
